Source: PubChem (Broad Institute)
Sampled rows, rich in hits. Any-hit rate of the full collection: about 2.7%.
S100A4 inh HTS: S100A4-myosin IIA interaction inhibition; S100A4/TAMRA-MyoIIA peptide fluorescence polarization; 360,000 compounds, 0.14% hits; AID 652163; inhibition, % at 10.7 µM;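 active = mean inhibition of at least 70% across replicates, with every replicate also reaching that level; inconclusive = mean inhibition reaches 70% but some replicates fall short; inactive = mean inhibition below 70%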
Target sequence (P26447 whole entry, looked up): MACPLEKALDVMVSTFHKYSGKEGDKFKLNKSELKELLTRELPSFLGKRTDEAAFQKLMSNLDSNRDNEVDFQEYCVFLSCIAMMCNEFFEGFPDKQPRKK
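assay system = human S100A4 monomer with TAMRA-labelled myosin IIA peptide | also added = labelled myosin peptide probe, 5 nM | incubation = 5 min between mix addition and reading | control set = DMSO and TFP controls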
E-sel inducer: E-selectin induction on HUVECs; P16581; HUVEC E-selectin immunofluorescence imaging; normalized: neutral wells 0, TNF-alpha wells 100; activation, % at 7.58 µM; 260,000 compounds, 0.37% hits; AID 686992;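 active = mean E-selectin-positive cell signal at least 10% of the positive control, reached in at least 60% of replicates, without over 20% cell loss; inconclusive = no rule given, readout overlaps actives, possibly toxicity-flagged; inactive = the rest, including those meeting only one limit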
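Test system: HUVEC; input: 3,000 HUVEC/well; measured by: immunofluorescence imaging; read-out: % PE-positive cells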
Env fusion inh: HIV envelope-mediated fusion inhibition | HeLa-JRFL Env/CEM21 cell fusion, luciferase | 360,000 compounds, 1.1% hits | inhibition, % at 12.3 µM;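 active = mean replicate inhibition score of at least 50 and every replicate individually at or above 50; inconclusive = only one of the two criteria met; inactive = mean below 50 and not all replicates reaching 50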
F508del corr: correctors of CFTR F508del function in bronchial epithelial cells. CFBE cells, YFP halide quenching; stimulated with forskolin plus potentiator P3; % fluorescence drop versus neutral controls. activity (quench increase), % at 7.58 µM. 350,000 compounds, 0.36% hits. AID 720511;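 active = mean added fluorescence quench of at least 8% versus neutral control, with both replicates also reaching 8%; inconclusive = only one of the mean or replicate conditions met; inactive = mean below 8% and not both replicates reaching 8%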;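 also: cells transiently co-express mutant CFTR-F508del with the halide-sensitive YFP; corrector assay measuring rescue of mutant channel to the surface after 24 h compound exposure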
FGF22 binding: shifts melting point of recombinant human FGF22; activity (Tm shift, normalised), % at 9.99 µM; 340,000 compounds, 1.5% hits; recombinant FGF22 thermal shift, SYPRO orange fluorescence; percent of sucrose octasulfate shift, DMSO zero; Q9HCT0; AID 651658;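 active = mean Tm shift, scaled 0 neutral to 100 positive control, at about 1.3% or above, every replicate too, limit read from the data; inconclusive = no clear call, values can overlap the other calls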
Target sequence (Q9HCT0 whole entry, looked up): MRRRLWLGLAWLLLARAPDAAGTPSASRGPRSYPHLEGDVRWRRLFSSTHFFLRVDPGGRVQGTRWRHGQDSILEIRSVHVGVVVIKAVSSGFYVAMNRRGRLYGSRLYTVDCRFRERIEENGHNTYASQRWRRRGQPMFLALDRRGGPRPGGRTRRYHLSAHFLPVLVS
Hits are given with their value; - = inactive; ? = inconclusive; . = not tested or not shown; + = active, no number; ! = not confirmed by another sample; [ ] = another dose, or the depositor's remark.

SMILES	S100A4 inh HTS	E-sel inducer	Env fusion inh	F508del corr	FGF22 binding
CC(=O)Nc1ccc(C(=O)/C=C/c2ccco2)cc1	.	.	-	.	.
O=C(C[C@H]1C=C[C@@H](NC(=O)c2cccc(F)c2)[C@@H](CO)O1)NCc1ccc(Oc2ccccc2)cc1	-	-	80[16.7 µM]	-	-
O=C(O)c1ccccc1-c1c2cc(I)c(=O)c(I)c-2oc2c(I)c(O)c(I)cc12	+	-	-	8.7!	-
Cc1ccccc1-c1ccc(C2[C@@H]3CN(S(=O)(=O)c4ccccc4C)C[C@H]2N3)cc1 (stereo not given in full)	-	-	.	-	.
COc1cccc(C(=O)N/N=C2/SCC(=O)N2CCc2ccc(OC)c(OC)c2)c1	.	.	-	.	.
COc1ccc2c(c1OC)OCC2C (stereo not given)	-	-	-	8.1	-
CNC(=O)C[C@@H]1CC[C@@H]2[C@@H](COc3ccc(NC(=O)C(C)C)cc3C(=O)N2C)O1	.	-	-	-	.
O=C1CCCCCN1C(=O)c1ccccc1	-	-	.	-	43
N=C1/C(=C\c2ccc(-c3cc(Cl)cc(Cl)c3)o2)C(=O)N=C2SC=C(c3ccccc3)N12	.	-	-	.	.
Cc1cccc(C(=O)Nc2cccc(NC(=O)c3ccccc3)c2)c1	-	-	-	-	-
COc1cc2c3nnc(-c4ccc(F)cc4)c-3cn(Cc3ccc(C)cc3)c2cc1OC	+	-	-	-	-
C[C@@H]1CN([C@@H](C)CO)C(=O)Cc2cc(N(C)C)ccc2O[C@H]1CN(C)C(=O)Nc1ccccc1	-	.	-	-	-
COc1ccc(CN(C)C[C@H]2Oc3ccc(NS(=O)(=O)c4cn(C)cn4)cc3C(=O)N([C@H](C)CO)C[C@@H]2C)cc1	-	.	.	-	-
CCCCCCn1c(=O)n2n(c1=O)C[C@]1(OC(=O)Nc3cccs3)CN(S(=O)(=O)c3ccc(C)cc3)C[C@]1(O)C2	-	.	-	-	-
Cc1oncc1-c1csc(-c2ccccc2Cl)n1	-	-	-	-	-
Cc1noc(C)c1S(=O)(=O)N(C)C[C@H]1Oc2ccc(NC(=O)Nc3ccccc3)cc2CC(=O)N([C@H](C)CO)C[C@H]1C	.	-	69.4[16.7 µM]	-	.
Cc1ccc(NC(=O)CSCC(=O)O)cc1	-	-	-	-	-
CCC(=O)N1C[C@@H]2[C@H](c3ccccc31)[C@H](CO)N2CC1CCCC1	-	-	.	-	-
O=C(NCCc1ccccc1)c1ccc(S(=O)(=O)N2CCCCC2)cc1	-	-	-	-	-
OCc1c(Cl)nc2ccccn12	-	.	-	-	43.1
CCOC(=O)N(C)c1c(CC)nc2c(OCc3cc(Cl)cc(Cl)c3)cccn12	?	-	56.0	-	-
CNC(=O)C[C@H]1CC[C@H]2[C@@H](COc3ccc(NC(=O)c4cccc(F)c4)cc3C(=O)N2C)O1	-	92	-	-	-
C/C(=N\NC(=O)C1CC1)c1cccs1	.	.	-	.	.
COC(=O)c1[nH]c2c(c1C)C(=O)CC(c1cccc(OC)c1)C2 (stereo not given)	-	-	-	8.4	-
CC(C(=O)O)N(C(=O)c1ccccc1)c1ccc(F)cc1 (stereo not given)	-	.	-	10.0	-
SMILES	S100A4 inh HTS	E-sel inducer	Env fusion inh	F508del corr	FGF22 binding
Nc1nc(SCC(=O)NCCO)nc2sc3c(c12)CCCC3	-	-	-	-	43.1
Cc1ccc2cccc(S(=O)(=O)N3CCCc4ccccc43)c2n1	-	.	-	-	43
O=C(O)CCCNc1n[nH]c(=O)[nH]c1=O	-	.	-	.	43
CO[C@@H]1CN(C)C(=O)c2ccc(NS(C)(=O)=O)cc2OC[C@H](C)N(Cc2cccnc2)C[C@H]1C	-	-	.	-	-
O=C(Cc1c(Sc2ccccc2)c2ccccc2n1Cc1ccccc1)NCCO	-	-	-	-	43
COC(=O)[C@]1(Cc2ccccc2)N[C@H](CN(C)C(=O)c2ccccc2)[C@@H]2C(=O)N(Cc3ccccc3)C(=O)[C@@H]21	-	-	-	-	43
CN(CC(=O)Nc1c(Cl)cccc1Cl)C(=O)Cc1ccc2c(c1)CCC2	-	-	-	-	-
Cc1ccc2nsnc2c1NC(=O)c1ccc([N+](=O)[O-])cc1	-	.	-	-	43.5
O=C(C[C@H]1CC[C@@H]2[C@H](COC[C@H](O)CN2CC2CCCCC2)O1)NCc1ccc(F)cc1	-	-	-	-	-
CO[C@@H]1CN(C)C(=O)c2ccc(NC(=O)C3CC3)cc2OC[C@@H](C)N(Cc2cc(F)ccc2F)C[C@H]1C	-	-	-	-	-
O=C(CN(CC1CCCO1)C(=O)CNS(=O)(=O)c1ccccc1)NCc1ccco1 (stereo not given)	-	.	-	-	43.0
CC(C)NC(=O)N(C)C[C@@H]1Oc2c(NC(=O)C3CCCCC3)cccc2C(=O)N([C@@H](C)CO)C[C@H]1C	-	-	-	-	-
O=C(C[C@H]1C=C[C@@H](NC(=O)c2ccc3c(c2)OCO3)[C@@H](CO)O1)NCc1ccc(F)cc1	-	-	.	-	.
CN(C)c1ccc2c(c1)[C@@H]1C[C@H](CC(=O)NCc3ccc(-c4ccccc4)cc3)O[C@@H](CO)[C@@H]1O2	.	-	80.5[16.7 µM]	-	-
O=C(Nc1cccc2ccccc12)OCc1ccccc1	-	-	-	-	44
